Screens from PubChem.
The list is not random: actives were taken first. Their share in the collection is about 3%.
Xi reactivation: activators of inactive X chromosome reactivation, primary screen, imaging, XiGFP fibroblasts, GFP high-content imaging, set 2 | activation, % at 7.58 µM | 360,000 compounds, 0.055% hits | XiGFP mouse fibroblasts, % GFP-positive cells imaging, 3 d; cells co-treated with 5-aza-dC sensitizer; scaled so ellipticine positive control = 100%;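 active = mean normalized replicate activation at least 10% and every replicate at or above 10%; inconclusive = only one of the two criteria met; inactive = mean below 10% and not all replicates reach 10%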
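Assay system – SV40-immortalized XiGFP fibroblast cells, line 68-5-11 · Buffer or medium – DMEM supplemented with 5-aza-dC as sensitizing agent · Dosing – one concentration, pinned · Benchmarks – positive control ellipticine, 6 µM final · Times – 3 days compound exposure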
Casp6 inh: human caspase-6 inhibitors, primary screen, biochemical, VEID-R110 fluorescence, single point, set 2 | AID 686996, 2013 | purified caspase-6, Z-VEID-R110 cleavage fluorescence | 350,000 compounds, 0.53% hits | inhibition, % at 12.5 µM | P55212;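 active = mean inhibition across replicates at least about 35%, with every replicate also reaching that limit, limit read from the data; inconclusive = only one of the two criteria met; inactive = neither criterion met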
Target sequence (P55212 24-179 limits assumed): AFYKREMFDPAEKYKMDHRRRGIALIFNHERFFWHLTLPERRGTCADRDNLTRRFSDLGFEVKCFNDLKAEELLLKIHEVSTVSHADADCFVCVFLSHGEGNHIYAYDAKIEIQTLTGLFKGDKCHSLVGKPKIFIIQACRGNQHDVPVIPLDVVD
Target sequence (P55212 194-293 limits assumed): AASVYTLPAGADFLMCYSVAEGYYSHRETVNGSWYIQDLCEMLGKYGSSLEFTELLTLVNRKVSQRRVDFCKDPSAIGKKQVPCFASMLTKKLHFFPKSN
NSD2 HMT inh: NSD2 histone methyltransferase inhibitors, primary screen, biochemical, AlphaScreen, single concentration, set 2; NSD2 peptide methylation, 120 min; inhibition, % at 12.5 µM; 310,000 compounds, 0.54% hits; AID 743445, 2014; in the data active = inhibition above about 50%
esBAF inh: Bmi1 luciferase reporter increase in mESCs, primary screen, esBAF inhibitor project, mouse ES cells, Bmi1 luciferase knock-in, single point | 350,000 compounds, 2% hits | reporter increase, % at 12.5 µM | 24 h; 100% = twice the neutral-well signal; in the data active = activation above about 40%; inconclusive = no clear call, values can overlap the other calls;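 also: a rise in the Bmi1 reporter signal indicates esBAF inhibition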
MITF act: activators of MITF-driven TRPM1 promoter reporter, primary screen, cell-based, SK-MEL-5, luciferase, single point; SK-MEL-5 TRPM1-promoter luciferase, 24 h; % of positive control, neutral wells = 0; 300,000 compounds, 0.75% hits; activation, % at 12.5 µM;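 active = mean activation of at least 80% with every replicate also reaching 80%; inconclusive = mean reaches 80% but some replicate falls short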
Wnt bcat act: Wnt/beta-catenin pathway activators, primary screen, cell-based, plate reader, single point; Wnt/beta-catenin reporter cell assay, activator; activation, % at 9.35 µM; 300,000 compounds, 1.2% hits; AID 743398, 2014; in the data active = activation above about 30%, passing the limit was not always enough; inconclusive = no clear call, values can overlap the other calls
Of the large screens only hits and unclear results are named; the others gave an inactive call; ! = not active in a repeat.

CCCCc1nc2cc(C(=O)N3CCCCC3C(=O)OC)ccc2o1 (stereo not drawn)	esBAF inh 64
CC(=O)NC1=C(NC2CCS(=O)(=O)C2)C(=O)c2ccccc2C1=O (stereo not drawn)	NSD2 HMT inh 69 (no result: Casp6 inh)
COc1ccc(NC(=O)c2ccc3[nH]c(C)c(C)c3c2)cc1	esBAF inh 58, MITF act 88
COc1ccc(-n2cnc3cc(C(=O)N4CCOCC4)ccc32)cc1	esBAF inh 43.5
O=C(NC1CCCCCCC1)NC1CCCCC1	MITF act 91, Wnt bcat act 58 (no result: Xi reactivation, Casp6 inh, esBAF inh)
N#CCC(=O)Nc1nc(-c2ccc3c(c2)OCCO3)cs1	none (no result: esBAF inh)
O=C(NC1CCCCCC1)C(=S)NC1CCCCC1	Wnt bcat act 33 (no result: esBAF inh)
COc1ccc(C(=O)Nc2ccc3c(c2)nc(CCNC(=O)c2ccco2)n3C)cc1	esBAF inh 48
Cc1noc(C)c1S(=O)(=O)N(C)C[C@@H]1OCCCC[C@H](C)Oc2ccc(NC(=O)NC(C)C)cc2C(=O)N([C@H](C)CO)C[C@H]1C	none (no result: NSD2 HMT inh, MITF act, Wnt bcat act)
N/C(=N\OC(=O)COc1ccc(Cl)cc1Cl)c1ccncc1	esBAF inh 71
Cc1ccccc1S(=O)(=O)N1CC[C@H]2[C@H](CO)Nc3ccc(-c4cccc(C#N)c4)cc3[C@H]21	none (no result: Casp6 inh, NSD2 HMT inh, MITF act, Wnt bcat act)
O=C(O)CCN1C(=O)/C(=C\c2cccc(OCc3ccccc3)c2)SC1=S	none
CCCNC(=O)N1CC2(C1)CN(C(=O)CC1CC1)[C@H](CO)c1[nH]c3cc(OC)ccc3c12	none (no result: Casp6 inh, NSD2 HMT inh, esBAF inh, MITF act, Wnt bcat act)
Cc1ccc(-n2ncc3c(NCc4cccnc4)ncnc32)cc1C	esBAF inh 75
Cn1c2ccccc2c(=O)c2cc(C#CC3(O)CCCCC3)ccc21	none (no result: NSD2 HMT inh)
Cc1ccc(S(=O)(=O)Nc2ccc3c(c2)C(=O)N([C@H](C)CO)C[C@@H](C)[C@@H](CN(C)C(=O)C2CCCCC2)OCCCC[C@H](C)O3)cc1	none (no result: NSD2 HMT inh, MITF act, Wnt bcat act)
CCOc1ccc2nc(SCC(=O)NCc3ccc(OC)cc3)[nH]c2c1	none
CCOC(=O)c1sc(-c2ccc(Br)cc2)cc1N	MITF act 114, Wnt bcat act inconclusive (no result: Xi reactivation)
Cc1cc(C(=O)COc2ccccc2C(N)=O)c(C)n1C1CC1	Wnt bcat act 39.5 (no result: esBAF inh)
Cc1ccc(S(=O)(=O)Nc2cccc3c2O[C@@H](CN(C)C(=O)Nc2ccc4c(c2)OCO4)[C@H](C)CN([C@@H](C)CO)C3=O)cc1	esBAF inh 60! (no result: NSD2 HMT inh)
Cn1c(=O)cc(SCC(=O)N2CCCC2)c2ccc(Cl)cc21	none (no result: Xi reactivation, Casp6 inh, esBAF inh, Wnt bcat act)
CCS(=O)(=O)N1CC2(CN[C@H](CO)c3c2c2ccc(OC)cc2n3C)C1	none (no result: Casp6 inh, NSD2 HMT inh, esBAF inh, MITF act, Wnt bcat act)
C[C@@H]1CN([C@@H](C)CO)C(=O)c2ccccc2-c2ccccc2CO[C@@H]1CN(C)C(=O)Cc1ccccc1	none (no result: Casp6 inh, NSD2 HMT inh, esBAF inh, MITF act, Wnt bcat act)
COc1ccc(-c2csc(NCc3ccco3)n2)cc1C	esBAF inh 66, MITF act inconclusive (no result: Xi reactivation, Casp6 inh, Wnt bcat act)
O=C(NC(=S)NC1CCS(=O)(=O)C1)c1ccccc1 (stereo not drawn)	none (no result: esBAF inh)
C[C@H]1CCCCO[C@@H](CN(C)S(=O)(=O)c2cn(C)cn2)[C@@H](C)CN([C@@H](C)CO)C(=O)c2cc(NC(=O)Nc3ccccc3)ccc2O1	none (no result: NSD2 HMT inh, MITF act, Wnt bcat act)
COc1ccc(NC(=O)c2cnn(-c3ccccc3)c2C)c(OC)c1	none (no result: NSD2 HMT inh)
CO[C@H]1CN(C)C(=O)c2cc(NC(=O)Nc3cccc(Cl)c3)ccc2OC[C@@H](C)NC[C@H]1C	none (no result: NSD2 HMT inh, MITF act, Wnt bcat act)
COc1ccc2c3c([nH]c2c1)[C@@H](CO)N(Cc1ccccn1)CC31CN(C(C)=O)C1	none (no result: Casp6 inh, NSD2 HMT inh, esBAF inh, MITF act, Wnt bcat act)
COc1ccccc1C(=O)Nc1ccc(C(=O)O)cc1	none (no result: Xi reactivation, Casp6 inh, MITF act, Wnt bcat act)
Fc1ccccc1Nc1nc2ccccc2o1	MITF act 100
Nc1ccc(-c2nc3ncccc3o2)c(O)c1	esBAF inh 56.7, MITF act 95.1
Cc1ccc(SCc2cn3cccnc3n2)cc1	esBAF inh 46 (no result: Xi reactivation, Casp6 inh, Wnt bcat act)
Cc1cc2nc(-c3ccc(SCC(=O)Nc4ccc(S(=O)(=O)N5CCCC5)cc4)nc3)[nH]c2cc1C	Wnt bcat act 47.5 (no result: Casp6 inh, NSD2 HMT inh, esBAF inh)
